A selection: hits, their analogues and other compounds. The true share with any hit is near 3.5%.
MrgX1 antag: antagonists of human MrgX1 receptor, primary screen, HEK293 cells, Fluo-4 calcium flux; Mas-related G-protein coupled receptor member X1 (Homo sapiens), Q96LB2; BAM8-22 antagonism; active compounds read low; B-score at 10 µM; 310,000 tested, 1.3% active;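 active means calcium-response B-score plate-corrected more than 3 library SD below zero, starting fluorescence within 5 deviations, no agonist response on first addition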;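 further: peak minus trough fluorescence over baseline after final BAM8-22 challenge near maximal dose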
Target sequence (Q96LB2 whole entry, looked up): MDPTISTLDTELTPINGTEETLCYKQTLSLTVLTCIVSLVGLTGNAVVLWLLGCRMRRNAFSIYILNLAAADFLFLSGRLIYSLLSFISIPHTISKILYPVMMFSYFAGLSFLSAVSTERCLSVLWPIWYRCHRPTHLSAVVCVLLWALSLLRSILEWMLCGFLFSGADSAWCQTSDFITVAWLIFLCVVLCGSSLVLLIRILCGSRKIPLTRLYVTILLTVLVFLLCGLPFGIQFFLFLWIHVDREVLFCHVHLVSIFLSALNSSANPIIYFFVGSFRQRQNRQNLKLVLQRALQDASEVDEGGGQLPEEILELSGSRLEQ
RGS4 pot: RGS4 potentiators or activators, primary screen, cell-based, HEK293 M3R inducible RGS4, calcium flux | AID 463111, 2010 | 310,000 tested, 0.92% active | B-score at 10 µM | carbachol calcium flux Fluo4; active compounds read low;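 active means B-score of the integrated calcium signal more than 4 SD below the library mean, with starting fluorescence not abnormally high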;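 further: negative B-score means reduced calcium response which marks RGS4 activation or potentiation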
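Reagent: ECmax carbachol challenge; Test system: M3R-expressing HEK293 line, RGS4 induced by doxycycline; Schedule: overnight RGS4 induction, 30 min dye load 37 °C, 20 min compound RT; Detection: calcium dye Fluo4 fluorescence; Read-out: Agonist-evoked peak-minus-minimum fluorescence over baseline, integrated ratio, B score.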
MrgX1 allo act: positive allosteric modulators of MrgX1, primary screen, HEK293 cells, Fluo-4 calcium flux; Mas-related G-protein coupled receptor member X1 (Homo sapiens), Q96LB2; 310,000 tested, 0.63% active; FDSS; active compounds read high; B-score at 10 µM;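 active means plate-corrected calcium response at least 3 library SD above typical, normal starting fluorescence, not activating the receptor alone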;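 further: compound read alongside a low EC10 to EC30 dose of BAM8-22 agonist; peak minus trough fluorescence over baseline measured at the second addition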
MrgX1 agonist: agonists of human MrgX1 receptor, primary screen, HEK293 cells, Fluo-4 calcium flux | Fluo-4 calcium fluorescence, agonist mode; active compounds read high | Mas-related G-protein coupled receptor member X1 (Homo sapiens), Q96LB2 | AID 588627, 2011 | 310,000 tested, 0.44% active | B-score at 10 µM;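 active means calcium response B-score plate-corrected fluorescence ratio at least 3 library SD, with starting fluorescence B-score inside 5 SD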
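Assay system: MrgX1-expressing HEK293 cells / Amount: fifteen thousand cells per well / Doses: test compound in the initial addition of three / Timing: cells plated overnight, dye loaded 0.5 h 37 °C, 0.5 h room temperature / Technique: kinetic calcium dye fluorescence, Fluo-4 NW / Control set: positive and negative controls per plate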
RGS4 block: RGS4 inhibitors, primary screen, cell-based, HEK293 M3R inducible RGS4, calcium flux; Regulator of G-protein signaling 4 (Homo sapiens), P49798; Fluo-4 calcium flux; active compounds read high; triggered by carbachol at its EC20; B-score at 10 µM; 310,000 tested, 0.45% active; AID 463165, 2010;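 active means B-score, a plate-corrected calcium signal, over three deviations above library mean, with baseline fluorescence within five deviations of library mean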;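 further: RGS4 expression induced by doxycycline in cells with stable M3 receptor; B-score is computed from the integrated fluorescence ratio over baseline after carbachol; higher B-score means a larger calcium signal and so more RGS4 inhibition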
Target sequence (P49798 whole entry, looked up): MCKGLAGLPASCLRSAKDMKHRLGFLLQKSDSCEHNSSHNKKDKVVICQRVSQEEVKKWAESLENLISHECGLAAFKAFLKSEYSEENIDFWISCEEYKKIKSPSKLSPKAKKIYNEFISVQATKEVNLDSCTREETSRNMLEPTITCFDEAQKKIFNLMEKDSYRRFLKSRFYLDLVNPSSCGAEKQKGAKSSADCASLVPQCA
RGS4 inh valid: enhanced carbachol calcium response, M3R/RGS4 cells, RGS4 inhibitor project, cell-based, validation screen, HEK293 M3R/RGS4, calcium flux | shares compounds with RGS4 block | calcium response, % at 10 µM | 1,700 tested, 65% active | carbachol calcium Fluo-4 fluorescence; carbachol added at its EC20; 0 = buffer wells, 100 = carbachol control;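 active means duplicate-averaged calcium response above the buffer-only control mean plus 5 SD of those controls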;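 further: integrated fluorescence ratio F max minus min over baseline F0; higher response in RGS4-induced cells means RGS4 inhibition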
M3R Ca ctr: carbachol calcium response in non-induced M3R cells, confirmation, counter-screen for RGS4 inhibitor project, cell-based, HEK293 M3R; carbachol calcium Fluo-4; submaximal (EC20) carbachol stimulus; buffer wells 0%, carbachol control wells 100%; AID 493000, 2010; 1,900 tested, 20% active; shares compounds with RGS4 block; activity (percent), % at 10 µM; call rule not given here;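 further: RGS4 induction absent so cells express M3R without RGS4; higher means more calcium signal and flags a non-specific hit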
M3R basal Ca ctr: second RGS4 inhibitor counter-screen in uninduced cells lacking carbachol; shares compounds with RGS4 block; HEK293 M3R/RGS4 non-induced, Fluo-4 calcium, no carbachol; normalised: buffer wells 0%, carbachol wells 100%; calcium response (agonist-mode artifact), % at 10 µM; 1,900 tested, 22% active; AID 493001;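 active means duplicate-averaged calcium rise in uninduced cells above buffer wells' mean plus 5 SD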
Large screens that a line does not name were inactive (follow-up assays come after a bar, where shown).

Cc1ccc(/C=C/C(=O)c2ccccc(=O)c2O)c(C)c1	none | M3R Ca ctr inactive | M3R basal Ca ctr 34.0%
Cc1ccc(-n2nc3c(=O)n(C(C)C(=O)NCc4ccc(Cl)cc4)nc(C)c3c2C)cc1 (stereo not given)	none
CC(=O)Nc1ccc(C23CC4CC(CC(C4)C2)C3)cc1	none
CCc1nnc(NC(=O)CSc2nnc(C)c(=O)n2N)s1	none
O=c1c2ccccc2nc(N/N=C/c2c(O)ccc3ccccc23)n1O	RGS4 block 8.4 | RGS4 inh valid 40% | M3R Ca ctr 44% | M3R basal Ca ctr inactive
CN(C)c1ccc(CNC2CC(C)(C)NC(C)(C)C2)cc1	none
COc1cccc(NC(=O)c2ccc3nc(C)sc3c2)c1	none
CCn1nc(NS(=O)(=O)c2ccccc2)c2cc3cccc(C)c3nc21	none | M3R Ca ctr inactive | M3R basal Ca ctr inactive
CC(C)N(CC#CCC(O)(c1ccccc1)c1ccccc1)C(C)C	none
O=C(Cc1ccccc1)N1CCC(c2ccccc2)C1 (stereo not given)	none
CC1(C)Cc2nc(N3CCCC3)c(C#N)cc2CO1	none
Cc1cc2cc(C=C(C#N)C#N)c(Cl)nc2cc1C	MrgX1 agonist 36, RGS4 block 5.89 | RGS4 inh valid 14.0% | M3R Ca ctr inactive | M3R basal Ca ctr 25.0%
O=C(CN(C(=O)CNS(=O)(=O)c1ccc(F)cc1)c1ccccc1F)NCc1ccco1	RGS4 block 4.92 | RGS4 inh valid inactive | M3R Ca ctr inactive | M3R basal Ca ctr inactive
COc1cc(/C=C2/SC(=S)N(Cc3ccccc3)C2=O)ccc1O	MrgX1 allo act 11.5, RGS4 block 6.43 | RGS4 inh valid 12.0% | M3R Ca ctr inactive | M3R basal Ca ctr 34.5%
O=C(Nc1scc(-c2ccccc2)c1C(=O)O)c1ccco1	none
O=C(c1ccccc1Cl)N1CCNCC1	none
O=C(O)c1ccc(N2CCN(c3ccc(Cl)cc3)CC2)c([N+](=O)[O-])c1	RGS4 block 4.95 | RGS4 inh valid 7.5% | M3R Ca ctr inactive | M3R basal Ca ctr inactive
Oc1ccc(C23CC4CC(CC(C4)C2)C3)cc1O	RGS4 block 22 | RGS4 inh valid 16% | M3R Ca ctr 52% | M3R basal Ca ctr 15%
O=C(CNc1ccccc1)NN=C1CCCC1	none
COCCNc1cnn(-c2ccccc2)c(=O)c1Cl	none
O=c1[nH]c(/C=C/c2ccccc2Cl)c([N+](=O)[O-])c(=O)[nH]1	RGS4 block 10 | RGS4 inh valid 44% | M3R Ca ctr 42% | M3R basal Ca ctr inactive
O=C(NCC1COc2ccccc2O1)c1cccc(S(=O)(=O)NCc2ccccc2)c1 (stereo not given)	none
CCCn1c(/N=C/c2c[nH]c3ccccc23)nc2ccccc21	RGS4 block 5.1 | RGS4 inh valid 8.0% | M3R Ca ctr inactive | M3R basal Ca ctr inactive
O=C1c2cccc3c([N+](=O)[O-])c(O)cc(c23)C(=O)N1Nc1ccccc1	RGS4 block 6.3 | RGS4 inh valid 11.5% | M3R Ca ctr inactive | M3R basal Ca ctr inactive
CCOc1ccccc1C(=O)Nc1nnc(Cc2ccc(OC)c(OC)c2)s1	none
CC(=O)Nc1ccc(Nc2cc(C)nc3c(-c4ccc(Cl)cc4)c(C)nn23)cc1	none | M3R Ca ctr inactive | M3R basal Ca ctr inactive
NC1=NC(=Nc2ccc(Cl)cc2)c2ccccc21	RGS4 block 8 | RGS4 inh valid 8.0% | M3R Ca ctr inactive | M3R basal Ca ctr inactive
O=C(Nc1ccc2nc3n(c(=O)c2c1)CCCCC3)c1cc([N+](=O)[O-])ccc1F	none
O=C(Cc1ccc([N+](=O)[O-])cc1)N1CCCCCC1	none
O=C(O)c1cccc(CN2C(=O)S/C(=C/c3cccc([N+](=O)[O-])c3)C2=O)c1	RGS4 block 26 | RGS4 inh valid 62% | M3R Ca ctr 73% | M3R basal Ca ctr inactive
COc1ccc2nc(NC(=O)C3CCCO3)sc2c1 (stereo not given)	none
CCCC(=O)OCCNc1cc(Sc2nccn2C)c2nonc2c1[N+](=O)[O-]	RGS4 block 13 | RGS4 inh valid 59% | M3R Ca ctr inactive | M3R basal Ca ctr inactive
CSc1ccccc1OCc1cc(C(=O)NCCC2CCCCO2)no1 (stereo not given)	RGS4 block 10.7 | RGS4 inh valid inactive | M3R Ca ctr inactive | M3R basal Ca ctr inactive
CCOC(=O)c1c(C)[nH]c(C(=O)N2CCC(C(=O)OCC)CC2)c1C	none
O=c1nc(N2CCCCC2)nc(Nc2ccccc2)[nH]1	none | RGS4 inh valid inactive | M3R Ca ctr inactive | M3R basal Ca ctr inactive
Cc1ccccc1NC(=O)CSc1ccc(-c2ccc(-n3cccn3)cc2)nn1	none
COc1ccc(OCCSc2nnc(Cc3cccc4ccccc34)n2N)cc1	none | M3R Ca ctr inactive | M3R basal Ca ctr inactive
COCCCNC(=S)N(CCO)Cc1cc2cc3c(cc2[nH]c1=O)OCO3	none | RGS4 inh valid inactive | M3R Ca ctr inactive | M3R basal Ca ctr inactive
O=C(NC(C(=O)N/N=C/c1ccccc1)c1n[nH]c(=O)c2ccccc12)c1ccccc1 (stereo not given)	none | RGS4 inh valid inactive | M3R Ca ctr inactive | M3R basal Ca ctr 10%
CCOc1ccc(-c2c(C(=O)N/N=C/c3ccc(C)cc3)nnn2-c2nonc2N)cc1	none | RGS4 inh valid inactive | M3R Ca ctr inactive | M3R basal Ca ctr inactive
COc1ccc(NC(=O)/C(Cl)=C(/Cl)S(=O)(=O)Cc2ccccc2)cn1	RGS4 block 18 (no result: MrgX1 antag, MrgX1 allo act, MrgX1 agonist) | RGS4 inh valid 69% | M3R Ca ctr 48% | M3R basal Ca ctr 15%
COc1ccc2oc(=O)cc(-c3cc4cccc(OC)c4o3)c2c1	none

Screening results from PubChem.
